Assay results from ChEMBL document CHEMBL1141369, “Salinosporamides D-J from the marine actinomycete Salinispora tropica, bromosalinosporamide, and thioester derivatives are potent inhibitors of the 20S proteasome” (J Nat Prod, 2007).

How the values were obtained:
[1] = Inhibition of CT-L activity of rabbit muscle 20S proteasome; format: tissue-based, Oryctolagus cuniculus, Muscle tissue
Procedure, shortened: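 Serially diluted compound added in duplicate and preincubated 5 min at 37 °C. Reaction started with Suc-LLVY-AMC at 20 µM final, fluorescence read at ex 390/em 460 nm. IC50 from sigmoidal variable-slope fit, mean ± SD of at least three independent experiments.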

RPMI-8226 = assay: Cytotoxicity against human RPMI 8226 cells; format: cell-based
Procedure, shortened: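 Seeded at 2 × 10^4 cells/well, then serially diluted compound added in triplicate for 48 h. Growth read by resazurin reduction (fluorescence). IC50 = concentration giving 50% of maximal observed growth inhibition, from sigmoidal dose-response fit.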

SMILES | IC50 [1] [nM] | IC50 (RPMI-8226) [nM]
COC(=O)[C@@H](CSC(=O)[C@]1([C@@H](O)[C@@H]2C=CCCC2)NC(=O)[C@H](CCCl)[C@]1(C)O)NC(C)=O | 4 | 9.7
CC[C@H]1C(=O)N[C@](C(=O)SCCC(=O)OC)([C@@H](O)[C@@H]2C=CCCC2)[C@@]1(C)O | 50 | 8000
C[C@@]12OC(=O)[C@]1(CC1C=CCCC1)NC(=O)[C@@H]2CCCl (stereo not given in full) [SALINOSPORAMIDE J] | 52 | 250
COC(=O)CCSC(=O)[C@]1([C@@H](O)[C@@H]2C=CCCC2)NC(=O)[C@@H]2CCO[C@@]21C | 230 | 7500
COC(=O)CCSC(=O)[C@]1([C@@H](O)[C@@H]2C=CCCC2)NC(=O)[C@H](CCCl)[C@]1(C)O | 9.3 | 11
